Source: ChEMBL document CHEMBL4373647, “Design, synthesis, and antimicrobial evaluation of 1,4-dihydroindeno[1,2-c]pyrazole tethered carbohydrazide hybrids: exploring their in silico ADMET, ergosterol inhibition and ROS inducing potential” (Medchemcomm, 2019)
The source made the active and inactive calls.

Experiments:
Candida albicans [1] = test: Fungicidal activity against Candida albicans MTCC 183 assessed as fungal killing incubated for 24 hrs; format: functional; conditions: MTCC 183, 24 h
Outline: (§1)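 Compound at 125–0.97 µg/mL in Mueller Hinton broth in microcentrifuge tubes, each Candida strain added, held 24 h at 37 °C. 10 µL of the treated suspension plated on Mueller Hinton agar and incubated a further 24 h at 37 °C. MFC is the lowest concentration that kills the strain. Duplicates, means reported.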

Candida albicans [2] = test: Ratio of MFC to MIC against Candida albicans MTCC 1637; format: functional
Candida parapsilosis [3] = test: Fungicidal activity against Candida parapsilosis MTCC 1744 assessed as fungal killing incubated for 24 hrs; format: functional; conditions: Lodderomyces parapsilosis, MTCC 1744, 24 h; outline: as §1
Candida albicans [4] = test: Antifungal activity against Candida albicans MTCC 7315 assessed as inhibition of fungal growth incubated for 24 hrs by agar well diffusion method; format: functional; conditions: MTCC 7315, 24 h
Outline: (§2)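 Candida strains from MTCC, pre-cultured and spread on Mueller Hinton agar. Wells received compound dissolved in 10% DMSO, 125–0.97 µg/mL; miconazole standard over the same range, DMSO negative control. After 24 h at 37 °C, MIC was read as the lowest concentration giving an inhibition zone. Duplicate experiments, means given.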

Candida albicans [5] = test: Fungicidal activity against Candida albicans MTCC 7315 assessed as fungal killing incubated for 24 hrs; format: functional; conditions: MTCC 7315, 24 h; outline: as §1
Nakaseomyces glabratus [6] = test: Antifungal activity against Candida glabrata MTCC 3019 assessed as inhibition of fungal growth incubated for 24 hrs by agar well diffusion method; format: functional; conditions: MTCC 3019, 24 h; outline: as §2
Candida albicans [7] = test: Antifungal activity against Candida albicans MTCC 227 assessed as inhibition of fungal growth incubated for 24 hrs by agar well diffusion method; format: functional; conditions: MTCC 227, 24 h; outline: as §2
Pichia kudriavzevii [8] = test: Ratio of MFC to MIC against Candida krusei MTCC 3020; format: functional
Outline: (§3)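 MIC by agar well diffusion: Candida lawns on Mueller-Hinton agar, wells loaded with compound in 10% DMSO (125–0.97 µg/mL), 24 h at 37 °C, lowest concentration giving an inhibition zone. MFC: compound in Mueller-Hinton broth (125–0.97 µg/mL) with yeast, 24 h at 37 °C, 10 µL plated on agar, lowest killing concentration after 24 h. Ratio is MFC/MIC.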

Nakaseomyces glabratus [9] = test: Fungicidal activity against Candida glabrata MTCC 3019 assessed as fungal killing incubated for 24 hrs; format: functional; conditions: MTCC 3019, 24 h; outline: as §1
Staphylococcus aureus [10] = test: Antibacterial activity against Staphylococcus aureus MTCC 96 assessed as inhibition of bacterial growth incubated for 24 hrs by agar well diffusion method; format: functional
Outline: (§4)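 Strains from MTCC; inoculum at 0.5 McFarland spread on Mueller-Hinton agar; 6 mm wells loaded with compound over 125–0.97 µg/mL; ciprofloxacin positive control (same range), DMSO negative control. Plates held 24 h at 37 °C; MIC taken as lowest concentration giving a clear inhibition zone. Triplicate runs, mean MIC reported.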

Candida albicans [11] = test: Induction of ROS generation in Candida albicans MTCC 3017 assessed as accumulation of intracellular ROS level by measuring fluorescence intensity at 5 to 25 ug/ml after 24 hrs by DCFH-DA probe based fluorimetric assay; format: functional, organism-based
Outline: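 C. albicans MTCC 3017 biofilms grown 24 h at 37 °C in 96-well plates, then treated 24 h with compound at 0, 5, 10, 15, 20, 25 µg/mL; untreated cells served as control. Cells then loaded with 10 µM DCFH-DA for 24 h in the dark, and fluorescence read at 485 nm excitation and 535 nm emission. Triplicates.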

Candida albicans [12] = test: Fungicidal activity against Candida albicans MTCC 3018 assessed as fungal killing incubated for 24 hrs; format: functional; conditions: MTCC 3018, 24 h; outline: as §1
Candida albicans [13] = test: Antifungal activity against Candida albicans MTCC 3017 assessed as inhibition of fungal growth incubated for 24 hrs by agar well diffusion method; format: functional; conditions: MTCC 3017, 24 h; outline: as §2
Candida albicans [14] = test: Fungicidal activity against Candida albicans MTCC 4748 assessed as fungal killing incubated for 24 hrs; format: functional; conditions: MTCC 4748, 24 h; outline: as §1
Candida albicans [15] = test: Antifungal activity against Candida albicans MTCC 4748 assessed as inhibition of fungal growth incubated for 24 hrs by agar well diffusion method; format: functional; conditions: MTCC 4748, 24 h; outline: as §2
Candida albicans [16] = test: Fungicidal activity against Candida albicans MTCC 227 assessed as fungal killing incubated for 24 hrs; format: functional; conditions: MTCC 227, 24 h; outline: as §1
[17] = target: Lanosterol 14-alpha demethylase (Candida albicans (strain SC5314 / ATCC MYA-2876) (Yeast), UniProt P10613); test: Inhibition of CYP51 in Candida albicans MTCC 3017 assessed as reduction in ergosterol level incubated for 20 hrs by UV-visible spectrophotometry analysis
Lanosterol 14-alpha demethylase, sequence (P10613 whole entry): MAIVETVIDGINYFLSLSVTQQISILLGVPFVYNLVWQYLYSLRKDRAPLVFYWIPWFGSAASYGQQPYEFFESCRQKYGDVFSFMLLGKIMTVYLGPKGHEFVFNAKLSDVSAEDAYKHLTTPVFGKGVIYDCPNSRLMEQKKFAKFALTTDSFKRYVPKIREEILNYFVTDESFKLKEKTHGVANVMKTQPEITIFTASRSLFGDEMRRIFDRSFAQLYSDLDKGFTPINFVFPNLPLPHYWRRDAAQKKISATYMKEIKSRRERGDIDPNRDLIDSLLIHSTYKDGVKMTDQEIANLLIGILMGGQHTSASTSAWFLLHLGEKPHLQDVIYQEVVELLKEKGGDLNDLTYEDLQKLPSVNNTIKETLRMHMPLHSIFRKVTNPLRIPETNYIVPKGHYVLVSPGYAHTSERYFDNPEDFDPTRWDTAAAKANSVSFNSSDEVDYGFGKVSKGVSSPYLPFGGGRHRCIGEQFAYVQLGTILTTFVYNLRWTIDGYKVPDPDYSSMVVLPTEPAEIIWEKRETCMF
Outline: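 Modified Breivik–Owades sterol method: Mueller Hinton broth with compound at 0, 2, 4, 8, 16 µg/mL, inoculated with single Candida colonies, shaken at 200 rpm for 20 h at 30 °C. Pellets washed and weighed, saponified in 25% alcoholic KOH for 70 min at 90 °C, sterols extracted into n-heptane, diluted 1:5 in ethanol and scanned at 230–310 nm. Triplicates.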

Candida albicans [18] = test: Ratio of MFC to MIC against Candida albicans MTCC 7315; format: functional; outline: as §3
Pichia kudriavzevii [19] = test: Antifungal activity against Candida krusei MTCC 3020 assessed as inhibition of fungal growth incubated for 24 hrs by agar well diffusion method; format: functional; conditions: MTCC 3020, 24 h; outline: as §2
Candida albicans [20] = test: Ratio of MFC to MIC against Candida albicans MTCC 3018; format: functional; outline: as §3
Escherichia coli = test: Antibacterial activity against Escherichia coli MTCC 739 assessed as inhibition of bacterial growth incubated for 24 hrs by agar well diffusion method; format: functional; outline: as §4
Staphylococcus aureus [21] = test: Antibacterial activity against Staphylococcus aureus MLS-16 MTCC 2940 assessed as inhibition of bacterial growth incubated for 24 hrs by agar well diffusion method; format: functional; outline: as §4
Bacillus subtilis = test: Antibacterial activity against Bacillus subtilis MTCC 121 assessed as inhibition of bacterial growth incubated for 24 hrs by agar well diffusion method; format: functional; outline: as §4
Candida albicans [22] = test: Antifungal activity against Candida albicans MTCC 1637 assessed as inhibition of fungal growth incubated for 24 hrs by agar well diffusion method; format: functional; conditions: MTCC 1637, 24 h; outline: as §2
Candida parapsilosis [23] = test: Ratio of MFC to MIC against Candida parapsilosis MTCC 1744; format: functional; outline: as §3
MRC5 = test: Cytotoxicity against human MRC5 cells incubated for 48 hrs by MTT assay; format: cell-based; conditions: MRC5, 48 h
Outline: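 Normal human lung MRC5 cells grown 24 h in 96-well plates, then exposed to a range of compound concentrations for 48 h. MTT (250 µg/mL) added for 2 h, medium replaced by DMSO, absorbance read at 570 nm. Miconazole positive control, DMSO negative control. Triplicates, mean ± S.D.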

Candida albicans [24] = test: Fungicidal activity against Candida albicans MTCC 1637 assessed as fungal killing incubated for 24 hrs; format: functional; conditions: MTCC 1637, 24 h; outline: as §1
Pichia sporocuriosa [25] = test: Fungicidal activity against Issatchenkia hanoiensis MTCC 4755 assessed as fungal killing incubated for 24 hrs; format: functional; conditions: MTCC 4755, 24 h; outline: as §1
Candida albicans [26] = test: Antifungal activity against Candida albicans MTCC 3018 assessed as inhibition of fungal growth incubated for 24 hrs by agar well diffusion method; format: functional; conditions: MTCC 3018, 24 h; outline: as §2
Nakaseomyces glabratus [27] = test: Ratio of MFC to MIC against Candida glabrata MTCC 3019; format: functional; outline: as §3
Candida parapsilosis [28] = test: Antifungal activity against Candida parapsilosis MTCC 1744 assessed as inhibition of fungal growth incubated for 24 hrs by agar well diffusion method; format: functional; conditions: Lodderomyces parapsilosis, MTCC 1744, 24 h; outline: as §2
Candida albicans [29] = test: Ratio of MFC to MIC against Candida albicans MTCC 183; format: functional
Micrococcus luteus = test: Antibacterial activity against Micrococcus luteus MTCC 2470 assessed as inhibition of bacterial growth incubated for 24 hrs by agar well diffusion method; format: functional; outline: as §4
Pichia sporocuriosa [30] = test: Ratio of MFC to MIC against Issatchenkia hanoiensis MTCC 4755; format: functional; outline: as §3
Pichia kudriavzevii [31] = test: Fungicidal activity against Candida krusei MTCC 3020 assessed as fungal killing incubated for 24 hrs; format: functional; conditions: MTCC 3020, 24 h; outline: as §1
Raoultella planticola = test: Antibacterial activity against Klebsiella planticola MTCC 530 assessed as inhibition of bacterial growth incubated for 24 hrs by agar well diffusion method; format: functional; outline: as §4
Candida albicans [32] = test: Antifungal activity against Candida albicans MTCC 183 assessed as inhibition of fungal growth incubated for 24 hrs by agar well diffusion method; format: functional; conditions: MTCC 183, 24 h; outline: as §2
Candida albicans [33] = test: Ratio of MFC to MIC against Candida albicans MTCC 227; format: functional; outline: as §3
Pichia sporocuriosa [34] = test: Antifungal activity against Issatchenkia hanoiensis MTCC 4755 assessed as inhibition of fungal growth incubated for 24 hrs by agar well diffusion method; format: functional; conditions: MTCC 4755, 24 h; outline: as §2
Pseudomonas aeruginosa = test: Antibacterial activity against Pseudomonas aeruginosa MTCC 2453 assessed as inhibition of bacterial growth incubated for 24 hrs by agar well diffusion method; format: functional; outline: as §4
Candida albicans [35] = test: Ratio of MFC to MIC against Candida albicans MTCC 4748; format: functional; outline: as §3

Clc1ccc(COC(Cn2ccnc2)c2ccc(Cl)cc2Cl)c(Cl)c1 (stereo unspecified) [MICONAZOLE]
inactive: MIC (Staphylococcus aureus [10]) | MIC (Escherichia coli) | MIC (Staphylococcus aureus [21]) | MIC (Bacillus subtilis) | MIC (Micrococcus luteus) | MIC (Raoultella planticola) | MIC (Pseudomonas aeruginosa)
61.7 µg/mL: IC50 (MRC5)
active: Activity (Candida albicans [11])
3.9 µg/mL: MIC (Candida albicans [4]) | MIC (Nakaseomyces glabratus [6]) | MIC (Candida albicans [7]) | MIC (Candida albicans [13]) | MIC (Candida albicans [15]) | MIC (Pichia kudriavzevii [19]) | MIC (Candida albicans [22]) | MIC (Candida albicans [26]) | MIC (Candida parapsilosis [28]) | MIC (Candida albicans [32]) | MIC (Pichia sporocuriosa [34])
2: Ratio (Candida albicans [2]) | Ratio (Pichia kudriavzevii [8]) | Ratio (Candida albicans [18]) | Ratio (Candida albicans [20]) | Ratio (Candida parapsilosis [23]) | Ratio (Nakaseomyces glabratus [27]) | Ratio (Candida albicans [29]) | Ratio (Pichia sporocuriosa [30]) | Ratio (Candida albicans [33]) | Ratio (Candida albicans [35])
7.8 µg/mL: MFC (Candida albicans [1]) | MFC (Candida parapsilosis [3]) | MFC (Candida albicans [5]) | MFC (Nakaseomyces glabratus [9]) | MFC (Candida albicans [12]) | MFC (Candida albicans [14]) | MFC (Candida albicans [16]) | MFC (Candida albicans [24]) | MFC (Pichia sporocuriosa [25]) | MFC (Pichia kudriavzevii [31])
Dose-dependent effect: inhibition (INH) [17]
